Reference: ChEMBL document CHEMBL3421533, “The Discovery of Orally Bioavailable Tyrosine Threonine Kinase (TTK) Inhibitors: 3-(4-(heterocyclyl)phenyl)-1H-indazole-5-carboxamides as Anticancer Agents” (J Med Chem, 2015)

System: not listed separately
Assay: AUC in athymic CD1 nude mouse at 10 mg/kg, po by LC-MS/MS analysis
Assay type: ADME, organism-based
Parameters: dose 10 mg/kg, route oral
Settings: plasma

Row | AUC | Structure (SMILES)
1 | 480 ng·h/mL | CN1CCN(c2ccc(-c3n[nH]c4ccc(C(=O)NCC5(N6CCOCC6)CCCCC5)cc34)cc2)CC1
2 | 25 ng·h/mL | NS(=O)(=O)c1cccc(-c2n[nH]c3ccc(NC(=O)C(c4ccsc4)N4CCCC4)cc23)c1 (racemic)
3 | 13500 ng·h/mL | O=C(NC(c1ccccc1)C1CC1)c1ccc2[nH]nc(-c3ccc(N4CCOCC4)cc3)c2c1 (racemic)
4 | 590 ng·h/mL | CN1CCN(c2ccc(-c3n[nH]c4ccc(NC(=O)C(c5ccsc5)N5CCCC5)cc34)cc2)CC1 (racemic)

System: not listed separately
Assay: Cmax in athymic CD1 nude mouse at 10 mg/kg, po by LC-MS/MS analysis
Assay type: ADME, organism-based
Parameters: dose 10 mg/kg, route oral
Settings: athymic CD1 nude, in vivo

Row | Cmax | Structure (SMILES)
5 | 160 ng/mL | CN1CCN(c2ccc(-c3n[nH]c4ccc(C(=O)NCC5(N6CCOCC6)CCCCC5)cc34)cc2)CC1
6 | 7 ng/mL | NS(=O)(=O)c1cccc(-c2n[nH]c3ccc(NC(=O)C(c4ccsc4)N4CCCC4)cc23)c1 (racemic)
7 | 3900 ng/mL | O=C(NC(c1ccccc1)C1CC1)c1ccc2[nH]nc(-c3ccc(N4CCOCC4)cc3)c2c1 (racemic)
8 | 180 ng/mL | CN1CCN(c2ccc(-c3n[nH]c4ccc(NC(=O)C(c5ccsc5)N5CCCC5)cc34)cc2)CC1 (racemic)

System: MDA-MB-468
Assay: Cytotoxicity against human MDA-MB-468 cells after 5 days by sulforhodamine B assay
Assay type: functional
Settings: Homo sapiens, MDA-MB-468, 120 h
Method in brief: (§1)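 Cancer lines were seeded at 800–6000 cells per well according to growth rate, 24 h before compound overlay. After culture, cells were fixed in situ and stained with sulforhodamine B. GI50 values were derived by curve fitting.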

Row | Structure (SMILES) | GI50
9 | CN1CCN(c2ccc(-c3n[nH]c4ccc(C(=O)NCC5(N6CCOCC6)CCCCC5)cc34)cc2)CC1 | 180 nM
10 | NS(=O)(=O)c1cccc(-c2n[nH]c3ccc(NC(=O)C(c4ccsc4)N4CCCC4)cc23)c1 (racemic) | 87 nM
11 | O=C(NC(c1ccccc1)C1CC1)c1ccc2[nH]nc(-c3ccc(N4CCOCC4)cc3)c2c1 (racemic) | 330 nM
12 | CN1CCN(c2ccc(-c3n[nH]c4ccc(NC(=O)C(c5ccsc5)N5CCCC5)cc34)cc2)CC1 (racemic) | 250 nM

Biological target: Aurora kinase B/Inner centromere protein (Homo sapiens, UniProt Q96GD4)
Assay: Inhibition of AURKB/INCENP (unknown origin) preincubated for 15 mins prior to ATP addition by FRET-based homogenous assay
Assay type: protein-complex assay
Settings: not given
Method in brief: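 The enzyme was AURKB/INCENP in a FRET-based homogeneous assay run to kit specifications, with ATP at 128 μM. […] Each IC50 came from a single determination, reported with its standard fitting error.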

Aurora kinase B/Inner centromere protein, sequence (Q96GD4 whole entry): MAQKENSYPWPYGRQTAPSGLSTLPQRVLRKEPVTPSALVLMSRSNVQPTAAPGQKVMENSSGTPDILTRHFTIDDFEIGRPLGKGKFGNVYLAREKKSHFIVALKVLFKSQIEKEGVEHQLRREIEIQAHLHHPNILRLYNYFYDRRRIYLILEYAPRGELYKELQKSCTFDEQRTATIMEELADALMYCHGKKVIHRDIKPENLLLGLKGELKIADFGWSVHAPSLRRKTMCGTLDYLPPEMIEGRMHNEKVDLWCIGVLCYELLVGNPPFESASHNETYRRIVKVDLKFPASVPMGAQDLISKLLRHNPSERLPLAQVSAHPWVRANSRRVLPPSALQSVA
Aurora kinase B/Inner centromere protein, sequence (Q9NQS7 whole entry, further chain): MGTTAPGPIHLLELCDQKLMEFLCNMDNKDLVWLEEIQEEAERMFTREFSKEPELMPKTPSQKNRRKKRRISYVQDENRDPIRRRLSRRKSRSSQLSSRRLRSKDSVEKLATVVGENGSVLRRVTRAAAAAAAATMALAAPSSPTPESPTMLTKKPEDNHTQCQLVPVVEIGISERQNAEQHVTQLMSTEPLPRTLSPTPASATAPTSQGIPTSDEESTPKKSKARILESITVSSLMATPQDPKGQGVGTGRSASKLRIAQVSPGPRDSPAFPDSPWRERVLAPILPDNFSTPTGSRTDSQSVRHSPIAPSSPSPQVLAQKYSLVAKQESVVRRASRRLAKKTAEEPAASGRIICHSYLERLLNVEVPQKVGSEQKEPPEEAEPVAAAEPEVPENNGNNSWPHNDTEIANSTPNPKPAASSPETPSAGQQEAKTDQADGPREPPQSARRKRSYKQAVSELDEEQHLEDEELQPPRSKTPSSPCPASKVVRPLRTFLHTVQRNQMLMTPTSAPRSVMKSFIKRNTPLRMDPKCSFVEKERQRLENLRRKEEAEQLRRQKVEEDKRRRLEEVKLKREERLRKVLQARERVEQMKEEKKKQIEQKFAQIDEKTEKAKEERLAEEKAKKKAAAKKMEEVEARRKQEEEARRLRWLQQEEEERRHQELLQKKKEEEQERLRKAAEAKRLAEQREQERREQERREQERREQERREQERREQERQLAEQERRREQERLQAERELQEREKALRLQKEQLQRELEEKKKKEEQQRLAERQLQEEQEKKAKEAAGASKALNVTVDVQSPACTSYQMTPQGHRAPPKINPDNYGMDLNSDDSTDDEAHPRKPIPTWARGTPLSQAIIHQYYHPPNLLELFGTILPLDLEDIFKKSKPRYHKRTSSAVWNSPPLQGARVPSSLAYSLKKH

Row | IC50 | Structure (SMILES)
13 | 440 nM | CN1CCN(c2ccc(-c3n[nH]c4ccc(C(=O)NCC5(N6CCOCC6)CCCCC5)cc34)cc2)CC1
14 | 190 nM | O=C(NC(c1ccccc1)C1CC1)c1ccc2[nH]nc(-c3ccc(N4CCOCC4)cc3)c2c1 (racemic)

System: not listed separately
Assay: Cytotoxicity against human HCT116 cells after 5 days by sulforhodamine B assay
Assay type: functional, HCT-116
Settings: Homo sapiens, HCT-116, 120 h
Method in brief: as §1

Row | Structure (SMILES) | GI50
15 | CN1CCN(c2ccc(-c3n[nH]c4ccc(C(=O)NCC5(N6CCOCC6)CCCCC5)cc34)cc2)CC1 | 12 nM
16 | NS(=O)(=O)c1cccc(-c2n[nH]c3ccc(NC(=O)C(c4ccsc4)N4CCCC4)cc23)c1 (racemic) | 39 nM
17 | O=C(NC(c1ccccc1)C1CC1)c1ccc2[nH]nc(-c3ccc(N4CCOCC4)cc3)c2c1 (racemic) | 86 nM
18 | CN1CCN(c2ccc(-c3n[nH]c4ccc(NC(=O)C(c5ccsc5)N5CCCC5)cc34)cc2)CC1 (racemic) | 57 nM

Biological target: T1, Dual specificity protein kinase TTK (Homo sapiens, UniProt P33981)
T1 sequence (P33981 whole entry): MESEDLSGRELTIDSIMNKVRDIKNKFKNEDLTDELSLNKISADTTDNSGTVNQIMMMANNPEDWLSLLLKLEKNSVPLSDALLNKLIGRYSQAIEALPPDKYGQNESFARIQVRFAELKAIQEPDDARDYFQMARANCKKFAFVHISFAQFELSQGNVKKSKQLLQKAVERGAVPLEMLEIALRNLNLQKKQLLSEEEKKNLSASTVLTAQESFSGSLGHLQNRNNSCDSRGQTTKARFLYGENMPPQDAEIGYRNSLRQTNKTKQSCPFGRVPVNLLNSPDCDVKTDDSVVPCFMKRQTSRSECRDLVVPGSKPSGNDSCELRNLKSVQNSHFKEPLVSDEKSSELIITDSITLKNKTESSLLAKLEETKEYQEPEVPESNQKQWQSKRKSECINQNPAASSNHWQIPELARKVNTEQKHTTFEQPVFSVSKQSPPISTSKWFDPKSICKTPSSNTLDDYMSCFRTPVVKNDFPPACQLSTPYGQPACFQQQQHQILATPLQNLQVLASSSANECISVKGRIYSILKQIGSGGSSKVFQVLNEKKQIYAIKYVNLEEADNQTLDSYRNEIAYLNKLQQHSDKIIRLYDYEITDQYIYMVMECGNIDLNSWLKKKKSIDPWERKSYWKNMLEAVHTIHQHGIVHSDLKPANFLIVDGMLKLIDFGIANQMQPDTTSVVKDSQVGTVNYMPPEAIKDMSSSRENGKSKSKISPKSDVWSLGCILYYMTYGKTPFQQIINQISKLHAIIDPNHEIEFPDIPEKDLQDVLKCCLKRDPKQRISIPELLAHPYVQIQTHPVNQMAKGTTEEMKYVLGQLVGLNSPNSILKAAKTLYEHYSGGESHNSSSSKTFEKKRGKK
Assay: Inhibition of amino terminal GST-fused full length human TTK using His6-SUMO-TTK-N as substrate preincubated for 15 mins prior to ATP addition by indirect ELISA detection system
Settings: not given

Row | IC50 | Structure (SMILES)
19 | 7.6 nM | CN1CCN(c2ccc(-c3n[nH]c4ccc(C(=O)NCC5(N6CCOCC6)CCCCC5)cc34)cc2)CC1
20 | 17 nM | O=C(NC(c1ccccc1)C1CC1)c1ccc2[nH]nc(-c3ccc(N4CCOCC4)cc3)c2c1 (racemic)
21 | 7.4 nM | CN1CCN(c2ccc(-c3n[nH]c4ccc(NC(=O)C(c5ccsc5)N5CCCC5)cc34)cc2)CC1 (racemic)
